Measurements: ChEMBL document CHEMBL1141088, “A new pyridazine series of GABAA alpha5 ligands” (J Med Chem, 2005)

Legend:
[1] = molecular target: T1, GABA-A receptor; alpha-5/beta-3/gamma-2 (Homo sapiens, UniProt P18507+P28472+P31644); assay: Displacement of [3H]-Ro- 15-1788 binding from human recombinant Gamma-aminobutyric acid A receptor alpha-5-beta-3-gamma-2 expressed in mouse fibroblast L(tk-) cells (30 min at 24 degrees C, pH 7.4); format: cell-based
T1 sequence (P18507 whole entry): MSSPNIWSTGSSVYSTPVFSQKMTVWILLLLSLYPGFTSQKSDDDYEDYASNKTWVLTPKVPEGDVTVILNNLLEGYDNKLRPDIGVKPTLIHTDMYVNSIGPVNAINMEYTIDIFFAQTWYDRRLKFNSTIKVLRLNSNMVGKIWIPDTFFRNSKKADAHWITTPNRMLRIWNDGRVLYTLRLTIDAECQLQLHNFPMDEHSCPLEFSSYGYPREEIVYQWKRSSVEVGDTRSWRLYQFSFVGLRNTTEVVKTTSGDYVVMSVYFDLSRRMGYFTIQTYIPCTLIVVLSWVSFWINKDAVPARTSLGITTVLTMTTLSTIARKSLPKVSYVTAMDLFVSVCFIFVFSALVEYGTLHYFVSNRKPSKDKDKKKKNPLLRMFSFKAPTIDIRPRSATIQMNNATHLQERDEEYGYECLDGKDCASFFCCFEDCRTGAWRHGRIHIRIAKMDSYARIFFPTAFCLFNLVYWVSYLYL
T1 sequence (P28472 whole entry): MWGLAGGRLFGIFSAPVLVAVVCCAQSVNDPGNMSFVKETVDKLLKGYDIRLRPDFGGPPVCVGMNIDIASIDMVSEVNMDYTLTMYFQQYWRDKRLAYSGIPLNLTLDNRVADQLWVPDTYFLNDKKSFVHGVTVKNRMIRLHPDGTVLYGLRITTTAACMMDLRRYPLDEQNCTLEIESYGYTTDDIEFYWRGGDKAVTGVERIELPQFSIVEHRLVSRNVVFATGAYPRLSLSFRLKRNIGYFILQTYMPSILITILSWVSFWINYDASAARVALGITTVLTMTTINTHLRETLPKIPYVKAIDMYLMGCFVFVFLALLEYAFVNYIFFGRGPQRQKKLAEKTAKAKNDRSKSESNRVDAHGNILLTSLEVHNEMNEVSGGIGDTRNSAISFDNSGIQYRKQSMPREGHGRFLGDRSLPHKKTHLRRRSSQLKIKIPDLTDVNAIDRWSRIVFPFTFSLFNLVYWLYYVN
T1 sequence (P31644 whole entry): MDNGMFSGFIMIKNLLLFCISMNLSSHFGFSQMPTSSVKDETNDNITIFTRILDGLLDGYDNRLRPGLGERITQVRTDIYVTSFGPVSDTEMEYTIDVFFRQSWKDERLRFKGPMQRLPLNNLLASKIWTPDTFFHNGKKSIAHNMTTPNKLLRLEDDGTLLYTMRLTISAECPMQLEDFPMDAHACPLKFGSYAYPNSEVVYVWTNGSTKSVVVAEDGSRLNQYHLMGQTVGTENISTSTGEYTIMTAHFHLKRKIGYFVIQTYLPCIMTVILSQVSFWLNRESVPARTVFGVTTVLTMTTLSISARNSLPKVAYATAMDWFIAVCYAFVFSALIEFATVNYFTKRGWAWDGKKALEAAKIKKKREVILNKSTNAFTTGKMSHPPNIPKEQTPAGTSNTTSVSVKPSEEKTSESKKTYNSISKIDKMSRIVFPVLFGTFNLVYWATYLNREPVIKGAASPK
Method in brief: (§1)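 Membranes from L(tk-) cells stably expressing human α1, α3 or α5 β3γ2 in 50 mM Tris pH 7.4. [3H]Ro15-1788 at 1.8 nM final, 30 min at 24 °C. Nonspecific binding set with 10 µM flunitrazepam, total binding in 0.1% DMSO. Filtration, scintillation counting. Ki is mean ± SEM of ≥3 independent determinations.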

[2] = molecular target: T1, GABA-A receptor; alpha-5/beta-3/gamma-2; assay: Negative logarithm of effective concentration against GABA-A alpha-5-beta-3-gamma-2 receptor; format: protein-complex assay
Method in brief: (§2)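 Whole-cell patch clamp of L(tk-) cells stably expressing human α1, α3 or α5 β3γ2s, perfused with bicarbonate saline pH 7.2, CsCl pipette solution pH 7.3. Drugs applied by double-barrelled pipette; GABA in 5 s pulses at 30 s intervals. Modulation measured against a GABA EC20 set for each cell; curves fitted to a Hill equation.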

[3] = molecular target: T2, GABA-A receptor; alpha-1/beta-3/gamma-2 (Homo sapiens, UniProt P14867+P18507+P28472); assay: Displacement of [3H]-Ro- 15-1788 binding from human recombinant Gamma-aminobutyric acid A receptor alpha-1-beta-3-gamma-2 expressed in mouse fibroblast L(tk-) cells (30 min at 24 degrees C, pH 7.4); format: cell-based; method in brief: as §1
T2 sequence (P14867 whole entry): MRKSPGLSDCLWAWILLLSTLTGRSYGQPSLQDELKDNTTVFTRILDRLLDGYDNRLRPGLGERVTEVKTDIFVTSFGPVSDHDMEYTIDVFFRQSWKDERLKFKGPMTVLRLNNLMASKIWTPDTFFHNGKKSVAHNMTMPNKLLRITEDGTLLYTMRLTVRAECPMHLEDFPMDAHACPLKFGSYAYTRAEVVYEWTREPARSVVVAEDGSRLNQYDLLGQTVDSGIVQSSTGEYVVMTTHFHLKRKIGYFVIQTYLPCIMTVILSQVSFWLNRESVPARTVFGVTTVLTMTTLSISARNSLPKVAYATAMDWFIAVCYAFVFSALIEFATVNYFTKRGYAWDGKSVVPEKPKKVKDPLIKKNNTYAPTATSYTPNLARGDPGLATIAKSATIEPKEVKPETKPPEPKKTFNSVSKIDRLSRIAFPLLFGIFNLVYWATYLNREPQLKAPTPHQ
T2 sequence (P18507 whole entry): T1 sequence (P18507 whole entry)
T2 sequence (P28472 whole entry): T1 sequence (P28472 whole entry)

[4] = Clearance of compound determined after iv administration at 1 mg/kg dose as a solution(1 mg/mL) in a PEG 300:H2O(3:1); format: ADME, organism-based; parameters: dose 1 mg/kg, route intravenous; conditions: rat, in vivo
Method in brief: (§3)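 Single rat, cannulated, given 100 units heparin, recovered 48 h, fasted overnight. Dosed 1 mg/kg iv bolus (1 mL/kg) in PEG 300:water 3:1. Serial blood sampled to 6 h and plasma analysed by LC-MS/MS with diazepam internal standard. Cl in mL/min/kg from plasma, T1/2 in hours from 1–3 h data, Vdss in L/kg.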

[5] = molecular target: GABA-A receptor; alpha-3/beta-3/gamma-2 (Homo sapiens) (UniProt P18507+P28472+P34903); assay: Maximum inhibition of GABA EC20 response at GABA-A receptor alpha-3-beta-3-gamma-2,n=3; format: protein-complex assay; method in brief: as §2
[6] = Low volume of distribution of compound determined after iv administration at 1 mg/kg dose as a solution(1 mg/mL) in a PEG 300:H2O(3:1); format: ADME, organism-based; parameters: dose 1 mg/kg, route intravenous; conditions: rat, in vivo, read-out: Vdss; method in brief: as §3

Ki [1]: 5.2 nM
EC50 [2]: 7.41 nM
Ki [3]: 7 nM
clearance [4]: 36 mL/min/kg
Maximum inhibition [5]: -16%
Vd [6]: 1.5 L/kg
Structure (SMILES): N#Cc1cccc(-c2cnnc(-c3ccccc3)c2)c1
